Active and inactive are the calls of the source. The rule behind the calls is not given here.
Species on record: Canis familiaris
Assay: PAF-antagonist activity in dog platelets by PAF-binding assay; No significant inhibition at 1000 nM
Format: functional, Canis lupus familiaris
Settings: not given

SMILES	IC50
Cc1nnc2n1-c1cc(C#CCN3C(=O)c4ccccc4C3=O)ccc1C(c1ccccc1F)=NC2	Not Active

Tested on: Cavia porcellus
Assay: Inhibition of PAF-induced bronchoconstriction in the guinea pig after intravenous administration after one-minute pretreatment time; No significant inhibition at 1 mg/kg
Format: functional, organism-based
Parameters: dose 1 mg/kg
Settings: not given

SMILES	ID50
Cc1nnc2n1-c1sc(C#CCn3c(=O)c4ccccc4c4ccccc43)cc1C(c1ccccc1Cl)NC2=O (configuration not stated)	inactive

Tested on: Cavia porcellus
Assay: Inhibition of PAF-induced bronchoconstriction in guinea pig after oral administration after two-hour pretreatment time
Format: functional
Settings: read-out: ID50 (the source's name)
Method in brief: (§1)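 Guinea pigs dosed orally with drug or vehicle 2 h before iv PAF challenge (1 µg/kg, maximal constrictory dose). Propranolol given 5 min before PAF, succinylcholine (1.2 mg/kg iv) to stop breathing, animals ventilated. Read-out is tracheal pressure change, averaged over 3 control and 3 treated animals.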

SMILES	ED50 [mg/kg]
Cc1nnc2n1-c1ccc(C#CCN3C(=O)c4ccccc4C3=O)cc1C(c1ccccc1F)=NC2	0.5
Cc1nnc2n1-c1sc(C#CCOc3ccccc3)cc1C(c1ccccc1Cl)=NC2	0.1
Cc1nnc2n1-c1sc(C#CCN3C(=O)COc4cc(F)ccc43)cc1C(c1ccccc1Cl)=NC2	0.02
Cc1nnc2n1-c1sc(C#CCn3c4c(c5ccccc53)CCCCC4)cc1C(c1ccccc1Cl)=NC2	0.004
Cc1nnc2n1-c1sc(C#CCN3C(=O)COc4ccccc43)cc1C(c1ccccc1Cl)=NC2	0.02
Cc1nnc2n1-c1sc(C#CCn3c(=O)n(-c4ccccc4)c4ccccc43)cc1C(c1ccccc1Cl)=NC2	0.02
Cc1nnc2n1-c1sc(C#CCN3C(=O)NCc4ccccc43)cc1C(c1ccccc1Cl)=NC2	0.05
Cc1nnc2n1-c1sc(C#CCN3C(=O)CCc4cc(Cl)cc(Cl)c43)cc1C(c1ccccc1Cl)=NC2	0.02
Cc1nnc2n1-c1sc(C#CCn3c4c(c5cc(Cl)ccc53)CCCC4)cc1C(c1ccccc1Cl)=NC2	0.04
Cc1nnc2n1-c1ccc(C#CCN3C(=O)CCc4ccccc43)cc1C(c1ccccc1F)=N[C@H]2C	0.1
Cc1nnc2n1-c1sc(C#CCn3cnc4ccccc43)cc1C(c1ccccc1Cl)=NC2	0.1
Cc1nnc2n1-c1sc(C#CCn3c4c(c5cc(Cl)ccc53)CCCCC4)cc1C(c1ccccc1Cl)=NC2	0.3
Cc1nnc2n1-c1sc(C#CCN3C(=O)c4cccc5cccc3c45)cc1C(c1ccccc1Cl)=NC2	0.04
Cc1nnc2n1-c1sc(C#CCN3C(=O)OCc4ccccc43)cc1C(c1ccccc1Cl)=NC2	0.08
Cc1nnc2n1-c1sc(C#CCOc3cccnc3)cc1C(c1ccccc1Cl)=NC2	0.2
O=c1c2ccccc2c2ccccc2n1CC#Cc1cc2c(s1)-n1c(CO)nnc1CN=C2c1ccccc1Cl	0.3
Cc1nnc2n1-c1sc(C#CCn3c4ccccc4c(=O)c4ccccc43)cc1C(c1ccccc1Cl)=NC2	0.02
Cc1nnc2n1-c1sc(C#CCn3ncc4ccccc43)cc1C(c1ccccc1Cl)=NC2	0.02
Cc1nnc2n1-c1sc(C#CCN3CCc4ccccc4C3=O)cc1C(c1ccccc1Cl)=NC2	0.03
Cc1nnc2n1-c1sc(C#CCn3c(=O)c4ccccc4c(=O)c4ccccc43)cc1C(c1ccccc1Cl)=NC2	0.03
Cc1nnc2n1-c1ccc(C#CCN3C(=O)CCc4ccccc43)cc1C(c1ccccc1F)=NC2	0.4
Cc1nnc2n1-c1sc(C#CCN3C(=O)Cn4ccc5c(Cl)ccc3c54)cc1C(c1ccccc1Cl)=NC2	0.003
Cc1nnc2n1-c1sc(C#CCn3c(=O)c4ccccc4c4ccccc4c3=O)cc1C(c1ccccc1Cl)=NC2	0.02
Cc1nnc2n1-c1sc(C#CCn3c(=O)n(CCN(C)C)c(=O)c4ccccc43)cc1C(c1ccccc1Cl)=NC2	0.3

SMILES	ED50 [mg/kg]
Cc1nnc2n1-c1sc(C#CCN3C(=O)CC(C)(C)c4ccccc43)cc1C(c1ccccc1Cl)=NC2	0.03
Cc1nnc2n1-c1sc(CCC(=O)N3CCOCC3)cc1C(c1ccccc1Cl)=NC2 [APAFANT]	1.2
Cc1nnc2n1-c1sc(C#CCC34CCCc5cccc(c53)NC4=O)cc1C(c1ccccc1Cl)=NC2 (configuration not stated)	0.3
Cc1nnc2n1-c1sc(C#CCN3C(=O)COc4ccc(Cl)cc43)cc1C(c1ccccc1Cl)=NC2	0.05
Cc1nnc2n1-c1ccc(C#CCCN3C(=O)c4ccccc4C3=O)cc1C(c1ccccc1F)=NC2	0.3
Cc1nnc2n1-c1sc(C#CCn3c(=O)n(C)c4ccccc43)cc1C(c1ccccc1Cl)=NC2	0.04
C=C=Cn1c(=O)n(CC#Cc2cc3c(s2)-n2c(C)nnc2CN=C3c2ccccc2Cl)c2ccccc21	0.03
Cc1nnc2n1-c1sc(C#CCn3c(O)nc4ccccc43)cc1C(c1ccccc1Cl)=NC2	0.2
Cc1nnc2n1-c1sc(C#CCn3c(=O)n(C)c(=O)c4ccccc43)cc1C(c1ccccc1Cl)=NC2	0.02
Cc1nnc2n1-c1sc(C#CCN3C(=O)c4cccc5cccc(c45)C3=O)cc1C(c1ccccc1Cl)=NC2	0.03
Cc1nnc2n1-c1sc(C#CCn3c(=O)c4cc(Cl)ccc4c4ccc(Cl)cc43)cc1C(c1ccccc1Cl)=NC2	0.03
Cc1nnc2n1-c1sc(C#CCn3c4ccccc4c4ccccc43)cc1C(c1ccccc1Cl)=NC2	0.02
Cc1nnc2n1-c1sc(C#CCN3C(=O)CCc4ccc(Cl)cc43)cc1C(c1ccccc1Cl)=NC2	0.1
Cc1nnc2n1-c1sc(C#CCn3c(=O)c4ccccc4c4ccccc43)cc1C(c1ccccc1Cl)=NC2O (configuration not stated)	0.07
CCCCC/C(=C\C=C\C(=O)N[C@H](C)CCCc1cccnc1)c1ccc(OC)cc1	4
Cc1nnc2n1-c1sc(C#CCn3c(=O)ccc4ccccc43)cc1C(c1ccccc1Cl)=NC2	0.02
Cc1nnc2n1-c1ccc(C#CCN3C(=O)c4cccc5cccc(c45)C3=O)cc1C(c1ccccc1Cl)=NC2	0.6
Cc1nnc2n1-c1sc(C#CCn3c(=O)c4ccccc4c4ccccc43)cc1C(c1ccccc1Cl)=NC2	0.01
COc1cc2c(cc1OC)C(=O)N(CC#Cc1cc3c(s1)-n1c(C)nnc1CN=C3c1ccccc1Cl)CC2	0.05
Cc1nnc2n1-c1sc(C#CCn3c(=O)n(CCN(C)C)c4ccccc43)cc1C(c1ccccc1Cl)=NC2	0.2
Cc1nnc2n1-c1ccc(C#CCN3C(=O)CSc4ccccc43)cc1C(c1ccccc1F)=NC2	0.3
Cc1nnc2n1-c1sc(C#CCn3ccc4ccccc4c3=O)cc1C(c1ccccc1Cl)=NC2	0.03
Cc1nnc2n1-c1sc(C#CCn3c(=O)c4ccccc4c4ccccc43)cc1C(c1ccccc1Cl)=NC2C (configuration not stated)	0.03

Tested on: Cavia porcellus
Assay: Inhibitory activity at 0.03 mg/kg was determined against PAF-induced bronchoconstriction in guinea pig
Format: functional
Settings: not given
Method in brief: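 Duration-of-action test: single 0.03 mg/kg oral dose given 24 h before iv PAF challenge (1 µg/kg) in ventilated, paralysed guinea pigs. Percent inhibition of the tracheal pressure rise versus vehicle controls. Values are means ± SEM.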

SMILES	inhibition in vivo at 0.03 mg/kg [%]
Cc1nnc2n1-c1sc(C#CCn3c4c(c5ccccc53)CCCCC4)cc1C(c1ccccc1Cl)=NC2	8
Cc1nnc2n1-c1sc(C#CCN3C(=O)Cn4ccc5c(Cl)ccc3c54)cc1C(c1ccccc1Cl)=NC2	0
Cc1nnc2n1-c1sc(C#CCn3c4c(c5ccccc53)CCCC4)cc1C(c1ccccc1Cl)=NC2	75
Cc1nnc2n1-c1sc(C#CCN3Cc4cccc5cccc(c45)C3=O)cc1C(c1ccccc1Cl)=NC2	60
Cc1nnc2n1-c1sc(C#CCn3c(=O)c4ccccc4c4ccccc43)cc1C(c1ccccc1Cl)=NC2	75

Tested on: Cavia porcellus
Assay: Inhibition of PAF-induced bronchoconstriction in guinea pig after oral administration after two-hour pretreatment time; No significant inhibition at 1 mg/kg
Format: functional, organism-based
Parameters: dose 1 mg/kg
Settings: not given

SMILES	ID50
Cc1nnc2n1-c1sc(C#CCn3c(=O)c4ccccc4c4ccccc43)cc1C(c1ccccc1Cl)NC2=O (configuration not stated)	inactive
Cc1nnc2n1-c1sc(I)cc1C(c1cc([N+](=O)[O-])ccc1Cl)=NC2	inactive
Cc1nnc2n1-c1sc(C#CCN3C(=O)CCc4ccccc43)cc1C(c1cc([N+](=O)[O-])ccc1Cl)=NC2	inactive
Cc1nnc2n1-c1sc(I)cc1C(c1ccccc1Cl)=NC2	inactive
Cc1nnc2n1-c1sc(I)cc1C(c1ccccc1Cl)=NC2C (configuration not stated)	inactive

Tested on: Cavia porcellus
Assay: Compound was measured by using PAF-induced Bronchoconstriction assay in the guinea pig after administration orally after two-hour pretreatment time
Format: functional
Settings: po, read-out: ID50 (the source's name)
Method in brief: as §1

SMILES	ED50 [mg/kg]
Cc1nnc2n1-c1sc(C#CCN3C(=O)CCc4ccccc43)cc1C(c1ccccc1Cl)=NC2	0.02

Tested on: Cavia porcellus
Assay: Inhibition of PAF-induced bronchoconstriction in the guinea pig after administration (1 mg/kg) intravenously at two-hourpretreatment time
Format: functional
Settings: not given

SMILES	Inhibition [%]
CCc1nnc2n1-c1ccc(C#CCN3C(=O)c4ccccc4C3=O)cc1C(c1ccccc1F)=NC2	30

Target: not listed separately
Assay: PAF-antagonist activity determined in dog platelets by PAF-binding assay
Settings: not given

SMILES	IC50 [nM]
CCCCC/C(=C\C=C\C(=O)N[C@H](C)CCCc1cccnc1)c1ccc(OC)cc1	40
